Source: ChEMBL document CHEMBL4177766, “Targeting a Subpocket in Trypanosoma brucei Phosphodiesterase B1 (TbrPDEB1) Enables the Structure-Based Discovery of Selective Inhibitors with Trypanocidal Activity” (J Med Chem, 2018)
Active and inactive are the calls of the source. The rule behind the calls is not given here.

Experiments:
[1] = target: 3',5'-cyclic-AMP phosphodiesterase 4B (Homo sapiens, UniProt Q07343); test: Inhibition of full length recombinant human PDE4B1 expressed in Sf21 insect cells using cAMP as substrate by scintillation proximity assay
[2] = target: T1, Class 1 phosphodiesterase PDEB1 (Trypanosoma brucei) (UniProt Q8WQX9); test: Inhibition of PDEB1 in bloodstream form of Trypanosoma brucei Lister 427 assessed as increase in intracellular cAMP levels at 0.3 uM after 5 hrs by ELISA; format: cell-based
T1 sequence (whole entry): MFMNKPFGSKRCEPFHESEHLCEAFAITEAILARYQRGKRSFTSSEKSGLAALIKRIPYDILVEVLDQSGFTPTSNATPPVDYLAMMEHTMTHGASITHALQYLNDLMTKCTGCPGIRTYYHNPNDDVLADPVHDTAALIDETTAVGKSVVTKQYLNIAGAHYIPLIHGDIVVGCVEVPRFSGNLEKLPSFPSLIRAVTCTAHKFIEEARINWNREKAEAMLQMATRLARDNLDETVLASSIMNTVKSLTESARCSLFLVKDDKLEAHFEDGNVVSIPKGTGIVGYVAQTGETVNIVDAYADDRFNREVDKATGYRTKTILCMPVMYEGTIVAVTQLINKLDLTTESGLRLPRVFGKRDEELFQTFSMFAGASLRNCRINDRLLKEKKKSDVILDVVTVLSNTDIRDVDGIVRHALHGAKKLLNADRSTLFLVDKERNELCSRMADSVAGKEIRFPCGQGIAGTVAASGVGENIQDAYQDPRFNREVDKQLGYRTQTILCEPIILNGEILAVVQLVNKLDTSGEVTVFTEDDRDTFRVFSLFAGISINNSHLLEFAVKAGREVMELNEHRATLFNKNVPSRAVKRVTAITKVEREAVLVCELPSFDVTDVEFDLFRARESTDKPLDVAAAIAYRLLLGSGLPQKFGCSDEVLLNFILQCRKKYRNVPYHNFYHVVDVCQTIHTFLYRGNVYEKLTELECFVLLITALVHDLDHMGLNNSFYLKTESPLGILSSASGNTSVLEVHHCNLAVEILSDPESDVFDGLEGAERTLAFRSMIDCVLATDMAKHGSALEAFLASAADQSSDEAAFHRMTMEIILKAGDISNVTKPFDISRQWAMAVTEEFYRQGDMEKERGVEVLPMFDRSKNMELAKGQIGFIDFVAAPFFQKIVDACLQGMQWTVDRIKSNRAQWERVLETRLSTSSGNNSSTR
Method in brief: (§1)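 Log-phase bloodstream forms in HMI-9/FBS at 2 × 10^6 cells/mL, 6 mL subcultures; test drug 0.1–10 μM, reference inhibitor 0.3 μM, pentamidine 0.025 μM or no drug; 5 h at 37 °C, 5% CO2. 5 × 10^6 cells pelleted, lysed 20 min on ice in 0.1 M HCl, supernatant frozen for cAMP. Duplicates; mean of four determinations ± SEM; Student's t-test.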

[3] = target: T2, Class 1 phosphodiesterase PDEB1 (Trypanosoma brucei, UniProt Q8WQX9); test: Inhibition of full length Trypanosoma brucei PDEB1 expressed in Sf21 insect cells using cAMP as substrate by scintillation proximity assay
T2 sequence (Q8WQX9 whole entry): T1 sequence (whole entry)
Method in brief: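 Enzyme amount set so that under 20% of substrate was consumed. Ki reported as mean ± SD of at least two independent experiments.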

[4] = target: T1, Class 1 phosphodiesterase PDEB1 (Trypanosoma brucei); test: Inhibition of PDEB1 in bloodstream form of Trypanosoma brucei Lister 427 assessed as increase in intracellular cAMP levels at 0.025 uM after 5 hrs by ELISA; format: cell-based; method in brief: as §1
[5] = Selectivity ratio of Ki for full length recombinant human PDE4B1 to Ki for full length Trypanosoma brucei PDEB1
Trypanosoma brucei [6] = test: Antitrypanosomal activity against trypomastigote form of Trypanosoma brucei Squib 427 assessed as parasite growth inhibition after 72 hrs by resazurin assay; format: functional, organism-based; conditions: Squib 427, 72 h
Method in brief: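 Suramin-sensitive Squib-427 bloodstream trypomastigotes grown in HMI-9 + 10% FCS at 37 °C, 5% CO2. About 1.5 × 10^4 parasites per well exposed to five concentrations (64, 16, 4, 1, 0.25 μM), DMSO ≤0.5% final. After 72 h, resazurin added and absorbance read at 540 nm 4 h later, expressed as % of blank controls. Suramin reference; IC50 from triplicate experiments, mean ± SD.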

MRC5 = test: Cytotoxicity against human MRC5 cells assessed as decrease in cell viability after 72 hrs by resazurin assay; format: cell-based; conditions: mrc5, 72 h
[7] = target: T1, Class 1 phosphodiesterase PDEB1 (Trypanosoma brucei); test: Inhibition of PDEB1 in bloodstream form of Trypanosoma brucei Lister 427 assessed as increase in intracellular cAMP levels after 5 hrs by ELISA; format: cell-based; method in brief: as §1
Trypanosoma brucei [8] = test: Antitrypanosomal activity against bloodstream form of Trypanosoma brucei Lister 427 assessed as defect in cytokinesis at 10 uM after 6 hrs by DAPI staining-based fluorescence microscopic method; format: functional, organism-based
Method in brief: (§2)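 Bloodstream-form trypanosomes seeded at 2 × 10^5 cells/mL with 10 μM drug; samples taken at 0, 6, 12 and 24 h, pelleted at 4 °C, washed in PBS pH 7.4, air-dried on slides, fixed 15 min in 4% formaldehyde/PBS, mounted with DAPI. Nuclei, kinetoplasts, cell division and morphology were scored by brightfield and fluorescence microscopy.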

Trypanosoma brucei [9] = test: Antitrypanosomal activity against bloodstream form of Trypanosoma brucei Lister 427 assessed as appearance of rounded cells with multiple flagella at 10 uM after 12 hrs by DAPI staining-based fluorescence microscopic method; format: functional, organism-based; method in brief: as §2
Trypanosoma brucei [10] = test: Antitrypanosomal activity against bloodstream form of Trypanosoma brucei Lister 427 assessed as appearance of misshapen cells at 10 uM after 24 hrs by DAPI staining-based fluorescence microscopic method; format: functional, organism-based; method in brief: as §2

Sequence of 3',5'-cyclic-AMP phosphodiesterase 4B (Q07343 whole entry): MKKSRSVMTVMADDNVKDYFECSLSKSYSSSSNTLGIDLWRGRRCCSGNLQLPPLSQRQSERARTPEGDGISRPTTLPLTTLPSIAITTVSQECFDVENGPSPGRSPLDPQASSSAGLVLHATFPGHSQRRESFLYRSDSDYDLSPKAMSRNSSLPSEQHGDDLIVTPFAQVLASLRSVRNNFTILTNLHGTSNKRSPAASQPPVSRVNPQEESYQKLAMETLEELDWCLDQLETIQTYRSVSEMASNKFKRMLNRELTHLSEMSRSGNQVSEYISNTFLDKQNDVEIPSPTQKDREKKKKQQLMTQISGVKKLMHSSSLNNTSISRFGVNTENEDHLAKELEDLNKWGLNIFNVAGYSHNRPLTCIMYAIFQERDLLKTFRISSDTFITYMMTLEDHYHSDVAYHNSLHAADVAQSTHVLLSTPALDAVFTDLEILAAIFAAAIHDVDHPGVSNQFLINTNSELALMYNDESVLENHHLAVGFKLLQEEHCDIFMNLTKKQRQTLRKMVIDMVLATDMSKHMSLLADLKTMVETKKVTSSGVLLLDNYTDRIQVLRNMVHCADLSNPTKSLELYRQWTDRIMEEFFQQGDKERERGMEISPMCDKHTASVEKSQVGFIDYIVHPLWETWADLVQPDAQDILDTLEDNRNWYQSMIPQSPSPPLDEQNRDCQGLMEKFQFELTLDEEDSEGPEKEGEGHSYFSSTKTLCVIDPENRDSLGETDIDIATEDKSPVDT

Row | Compound | Ki [1] | Ki [3] | Ratio Ki [5] | also measured
1 | COc1ccc(C2=NN(C3CCCCCC3)C(=O)[C@@H]3CC=CC[C@H]23)cc1OCCCCOc1ccc(-c2nnn[nH]2)cc1 | 0.631 nM |  |  | inhibition [2]: Active
2 | COc1ccc(C2=NN(C3CCCCCC3)C(=O)[C@H]3CC=CC[C@@H]23)cc1-c1ccc(C(=O)NCC(N)=O)cc1 | 50100 nM | 3980 nM |  | 
3 | N=C(N)c1ccc(OCCCCCOc2ccc(C(=N)N)cc2)cc1 |  |  |  | inhibition [4]: inactive
4 | COc1ccc(C2=NN(C(C)C)C(=O)[C@@H]3CC=CC[C@H]23)cc1-c1ccc(C(=O)N2CCC[C@@H]2C(N)=O)cc1 (racemic) |  |  | 18 | 
5 | COc1ccc(C2=NN(C(C)C)C(=O)[C@@H]3CC=CC[C@H]23)cc1-c1ccc(C(=O)N2CC[C@@H](O)C2)cc1 (racemic) |  |  | 15 | 
6 | COc1ccc(C2=NN(C3CCCCCC3)C(=O)[C@@H]3CC=CC[C@H]23)cc1-c1ccc(C(=O)N2CCC[C@@H]2C(N)=O)cc1 (racemic) |  |  | 13 | 
7 | COc1ccc(C2=NN(C3CCCCCC3)C(=O)[C@@H]3CC=CC[C@H]23)cc1-c1ccc(C(=O)N2CC[C@@H](O)C2)cc1 (racemic) |  |  | 9 | 
8 | COc1ccc(C2=NN(C3CCCCCC3)C(=O)[C@@H]3CC=CC[C@H]23)cc1-c1ccc(C#N)cc1 (relative stereo) | 31.6 nM | 501 nM | 0.1 | 
9 | COc1ccc(C2=NN(C3CCCCCC3)C(=O)[C@@H]3CC=CC[C@H]23)cc1-c1ccc(C(N)=O)cc1 (relative stereo) | 158 nM | 158 nM | 1 | 
10 | COc1ccc(C2=NN(C3CCCCCC3)C(=O)[C@@H]3CC=CC[C@H]23)cc1-c1cccc(C(=O)O)c1 (relative stereo) | 12600 nM | 7940 nM | 2 | 
11 | COc1ccc(C2=NN(C3CCCCCC3)C(=O)[C@@H]3CC=CC[C@H]23)cc1-c1ccc(C(=O)NCC(=O)NCCO)cc1 (relative stereo) | 3160 nM | 398 nM | 7 | 
12 | COc1ccc(C2=NN(C(C)C)C(=O)[C@@H]3CC=CC[C@H]23)cc1-c1ccc(C(=O)NCC(N)=O)cc1 (relative stereo) | 2000 nM | 100 nM |  | IC50 (Trypanosoma brucei [6]; read-out: IC50): 6700 nM; CC50 (MRC5): 35000 nM
13 | COc1ccc(C2=NN(C3CCCCCC3)C(=O)[C@@H]3CC=CC[C@H]23)cc1-c1ccc(C(=O)O)cc1 (relative stereo) | 7940 nM | 1580 nM | 5 | 
14 | COc1ccc(C2=NN(C3CCCCCC3)C(=O)[C@@H]3CC=CC[C@H]23)cc1-c1ccc(C(=O)N(C)CC(N)=O)cc1 (relative stereo) | 2510 nM | 398 nM | 7 | 
15 | COc1ccc(C2=NN(C3CCCCCC3)C(=O)[C@@H]3CC=CC[C@H]23)cc1-c1ccc(C(=O)NCCC(N)=O)cc1 (relative stereo) | 1000 nM | 501 nM | 2 | 
16 | COCCNC(=O)CNC(=O)c1ccc(-c2cc(C3=NN(C4CCCCCC4)C(=O)[C@@H]4CC=CC[C@H]34)ccc2OC)cc1 (relative stereo) | 3980 nM | 501 nM | 8 | 
17 | COc1ccc(C2=NN(C3CCCCCC3)C(=O)[C@@H]3CC=CC[C@H]23)cc1-c1ccc(C(=O)NCC(N)=O)cc1 (relative stereo) |  |  |  | inhibition [7]: Dose-dependent effect; Activity (Trypanosoma brucei [8]): Active; Activity (Trypanosoma brucei [9]): Active; Activity (Trypanosoma brucei [10]): Active; IC50 (Trypanosoma brucei [6]; read-out: IC50): 5500 nM; CC50 (MRC5): 36000 nM
18 | COc1ccc(C2=NN(C3CCCCCC3)C(=O)[C@@H]3CC=CC[C@H]23)cc1-c1ccc(C(=O)NCC(=O)NC(C)C)cc1 (relative stereo) | 6310 nM | 2000 nM | 4 | 
19 | COc1ccc(C2=NN(C3CCCCCC3)C(=O)[C@@H]3CC=CC[C@H]23)cc1-c1ccc(C(=O)NCCNC(C)=O)cc1 (relative stereo) | 3980 nM | 794 nM | 5 | 
20 | COCCNC(=O)c1ccc(-c2cc(C3=NN(C4CCCCCC4)C(=O)[C@@H]4CC=CC[C@H]34)ccc2OC)cc1 (relative stereo) | 2000 nM | 316 nM | 7 | 
21 | CNC(=O)CNC(=O)c1ccc(-c2cc(C3=NN(C4CCCCCC4)C(=O)[C@@H]4CC=CC[C@H]34)ccc2OC)cc1 (relative stereo) | 2510 nM | 398 nM | 6 | 
22 | COc1ccc(C2=NN(C3CCCCCC3)C(=O)[C@@H]3CC=CC[C@H]23)cc1-c1ccc(C(=O)NCC(=O)N(C)C)cc1 (relative stereo) | 3160 nM | 794 nM | 4 | 
23 | COc1ccc(C2=NN(C3CCCCCC3)C(=O)[C@@H]3CC=CC[C@H]23)cc1-c1ccc(C(=O)N2CC(=O)N(C)C2)cc1 (relative stereo) |  |  | 1.4 | 
24 | COc1ccc(C2=NN(C3CCCCCC3)C(=O)[C@@H]3CC=CC[C@H]23)cc1-c1ccc(C(=O)N2CCC(=O)C2)cc1 (relative stereo) |  |  | 3 | 
25 | COc1ccc(C2=NN(C3CCCCCC3)C(=O)[C@@H]3CC=CC[C@H]23)cc1-c1ccc(C(=O)N2CNC(=O)C2)cc1 (relative stereo) |  |  | 1 | 
26 | O=C(Nc1c(Cl)cncc1Cl)c1ccc(OC(F)F)c(OCC2CC2)c1 [ROFLUMILAST] |  | 3160 nM |  | 
27 | Cc1ccc(C(=O)Nc2ccc(S(=O)(=O)O)c3cc(S(=O)(=O)O)cc(S(=O)(=O)O)c23)cc1NC(=O)c1cccc(NC(=O)Nc2cccc(C(=O)Nc3cc(C(=O)Nc4ccc(S(=O)(=O)O)c5cc(S(=O)(=O)O)cc(S(=O)(=O)O)c45)ccc3C)c2)c1 [SURAMIN] |  |  |  | IC50 (Trypanosoma brucei [6]; read-out: pIC50 (converted)): 39.8 nM
